Several values for one entry are separate records, joined by “and”; a condition that tells them apart may be missing. Identical values can stand only once.

The first data set can be described thus: Hydrolysis rate constant at pH 10. The data set is classed as ADME. The settings on record: buffer.
On to `O=C(Cc1cccs1)NC1C(=O)N2C(C(=O)[O-])=C(C[n+]3ccccc3)CSC12` (configuration not stated), for which the k was 0.675 h⁻¹ and 1.08 h⁻¹.
For `CC1=C(C(=O)O)N2C(=O)C(N)C2SC1` (configuration not stated), the k turned out to be 0.0097 h⁻¹.
For `CC1=C(C(=O)O)N2C(=O)C(NC(=O)COc3ccccc3)C2SC1` (configuration not stated), the k was 0.049 h⁻¹.
Same read-out and setting: then `Cc1nnc(SCC2=C(C(=O)O)N3C(=O)[C@@H](NC(=O)Cn4cnnn4)[C@H]3SC2)s1` [CEFAZOLIN], with 0.217 h⁻¹; and `CC(=O)OCC1=C(C(=O)O)N2C(=O)C(NC(=O)COc3ccccc3)C2SC1` (configuration not stated), with 0.378 h⁻¹.
The compound `CC(=O)OCC1=C(C(=O)O)N2C(=O)C(NC(=O)Cc3ccccc3)C2SC1` (configuration not stated) gave a k of 0.36 h⁻¹.
The compound `O=C(COc1ccccc1)NC1C(=O)N2C(C(=O)[O-])=C(C[n+]3ccccc3)CSC12` (configuration not stated) came in with a k of 0.857 h⁻¹.
`CC(=O)OCC1=C(C(=O)O)N2C(=O)C(NC(=O)Cc3cccs3)C2SC1` (configuration not stated): the k is 0.349 h⁻¹ and 0.3 h⁻¹.
Same read-out and setting: as for `O=C(COc1ccccc1)NC1C(=O)N2C(C(=O)O)=C(CO)CSC12` (configuration not stated), the figure is 0.084 h⁻¹; as for `CC1=C(C(=O)O)N2C(=O)C(NC(=O)Cc3cccs3)C2SC1` (configuration not stated), 0.038 h⁻¹; as for `CSCC1=C(C(=O)O)N2C(=O)C(NC(=O)Cc3cccs3)C2SC1` (configuration not stated), 0.079 h⁻¹.
The compound `CC1=C(C(=O)O)N2C(=O)C(NC(=O)Cc3ccccc3)C2SC1` (configuration not stated) showed a k of 0.033 h⁻¹.
Take `CC1=C(C(=O)O)N2C(=O)[C@@H](NC(=O)[C@H](N)c3ccccc3)[C@H]2SC1` [CEPHALEXIN ANHYDROUS]: the k turned out to be 0.145 h⁻¹.
`CC1=C(C(=O)O)N2C(=O)C(NC(=O)C(N)C3=CCC=CC3)C2SC1` (configuration not stated) showed a k of 0.067 h⁻¹.

Another data set in a line: Hydrolysis rate constant at pH 9.6. The data set is classed as ADME. The settings on record: buffer. Put shortly: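 Alkaline hydrolysis was followed by UV spectrophotometry on aqueous cephalosporin solutions at 6 × 10^-4 M and 35.0 ± 0.1 °C, with pH held at 9.60 ± 0.02 by borate buffer.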
On to `CC(C(=O)NC1C(=O)N2C(C(=O)O)=C(CSc3nnnn3C)CSC12)c1cccs1` (configuration not stated), for which the k came to 0.112 h⁻¹.
In turn, `Cc1nc(CC(=O)NC2C(=O)N3C(C(=O)O)=C(CSc4nnc(C)s4)CSC23)no1` (configuration not stated) registered a k of 0.104 h⁻¹.
`O=C(Cc1cccs1)NC1C(=O)N2C(C(=O)[O-])=C(C[n+]3ccccc3)CSC12` (configuration not stated) yielded a k of 0.53 h⁻¹.
With `NC(=O)c1ccc[n+](CC2=C(C(=O)[O-])N3C(=O)C(NC(=O)Cc4cccs4)C3SC2)c1` (configuration not stated), the k came out at 0.57 h⁻¹.
Still for that read-out and setting: then `Cc1nc(CC(=O)NC2C(=O)N3C(C(=O)O)=C(CSc4nnc(C)o4)CSC23)no1` (configuration not stated), with 0.105 h⁻¹; and `CC(=O)OCC1=C(C(=O)O)N2C(=O)[C@@H](N)[C@H]2SC1`, with 0.037 h⁻¹.
For `Cc1nc(CC(=O)NC2C(=O)N3C(C(=O)O)=C(CSc4c[nH]nn4)CSC23)no1` (configuration not stated), the k came out at 0.026 h⁻¹.
For `Cc1nnc(SCC2=C(C(=O)O)N3C(=O)[C@@H](NC(=O)Cn4cnnn4)[C@H]3SC2)s1` [CEFAZOLIN], the k worked out at 0.107 h⁻¹.
As to `Cn1nnnc1SCC1=C(C(=O)O)N2C(=O)C(NC(=O)Cc3cccs3)C2SC1` (configuration not stated), the k was determined as 0.126 h⁻¹.
Compound `CC(=O)OCC1=C(C(=O)O)N2C(=O)C(NC(=O)CSc3ccncc3)C2SC1` (configuration not stated) gave a k of 0.157 h⁻¹.
`O=C(Cc1cccs1)NC1C(=O)N2C(C(=O)O)=C(CSc3c[nH]nn3)CSC12` (configuration not stated) registered a k of 0.028 h⁻¹.
For the compound `CC1=C(C(=O)O)N2C(=O)C(NC(=O)Cc3noc(C)n3)C2SC1` (configuration not stated), the k came out at 0.021 h⁻¹.
For the compound `CC(=O)OCC1=C(C(=O)O)N2C(=O)C(NC(=O)Cc3cccs3)C2SC1` (configuration not stated), the k was determined as 0.147 h⁻¹.
Compound `O=C(Cc1cccs1)NC1C(=O)N2C(C(=O)O)=C(CSC3=CCC=CC3)CSC12` (configuration not stated) had a k of 0.019 h⁻¹.
For the compound `Cc1nnc(SCC2=C(C(=O)O)N3C(=O)C(NC(=O)Cc4cccs4)C3SC2)s1` (configuration not stated), the k came out at 0.12 h⁻¹.
The compound `O=C(Cc1cccs1)NC1C(=O)N2C(C(=O)O)=C(CSc3nc4ccccc4s3)CSC12` (configuration not stated) showed a k of 0.095 h⁻¹.
On the same count and under the same terms, as for `CC1=C(C(=O)O)N2C(=O)C(NC(=O)Cc3ccccc3)C2SC1` (configuration not stated), the figure is 0.017 h⁻¹; as for `CCN(CC)C(=S)SCC1=C(C(=O)O)N2C(=O)C(NC(=O)Cc3cccs3)C2SC1` (configuration not stated), 0.067 h⁻¹; as for `Cn1nnnc1SCC1=C(C(=O)O)N2C(=O)C(NC(=O)C(C(=O)[O-])c3cccs3)C2SC1.[Na+]` (configuration not stated), 0.122 h⁻¹.
In the case of `CC(=O)OCC1=C(C(=O)O)N2C(=O)C(NC(=O)NCc3cccs3)C2SC1` (configuration not stated), the k was greater than 3 h⁻¹.
Regarding `CC1=C(C(=O)O)N2C(=O)[C@@H](NC(=O)[C@H](N)c3ccccc3)[C@H]2SC1` [CEPHALEXIN ANHYDROUS], the k came to 0.058 h⁻¹.
On the same count and under the same terms, then `CC1=C(C(=O)O)N2C(=O)C(NC(=O)C(N)C3=CCC=CC3)C2SC1` (configuration not stated), with 0.056 h⁻¹; and `Cn1nnnc1SCC1=C(C(=O)O)N2C(=O)C(NC(=O)C(Br)c3cccs3)C2SC1` (configuration not stated), with 0.21 h⁻¹.

Values taken from ChEMBL document CHEMBL1122808, “Substituent effects on reactivity and spectral parameters of cephalosporins” (J Med Chem, 1984).
